In ChEMBL document CHEMBL1140133, “Phosphoramidate dinucleosides as hepatitis C virus polymerase inhibitors” (J Med Chem, 2008):

Assays:
Hepatitis C virus [1] = experiment: Inhibition of HCV 1b histidine tagged NS5B-delta55 polymerase-mediated RNA synthesis expressed in Escherichia coli BL21 cells assessed as decrease in accumulation of pppGC product; parameters: species or system Hepatitis C virus subtype 1b
How it was run: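 Recombinant NS5B-Δ55 with C-terminal His6, purified. Mix holds 10 µM RNA template (3′ end of HCV minus strand), 100 µM α-32P-CTP, 50 µM GTP and inhibitor 0–500 µM. Started with 1 µM NS5B, 30 °C 15 min, EDTA/formamide quench. pppGC resolved on sequencing gel, phosphorimager-quantified; IC50 fitted, ≥3 experiments.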

Hepatitis C virus [2] = experiment: Antiviral activity against HCV 1b in human Huh-5-2 cells assessed as inhibition of viral replication after 72 hrs by luciferase assay; assay type: functional, organism-based, Hepacivirus hominis; settings: genotype 1b, Huh-5-2, 72 h
How it was run: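 Huh-5-2 cells carrying HCV 1b subgenomic replicon (luciferase reporter), seeded 7000/well and left 24 h; five 5-fold serial dilutions from 50 µg/mL (~60 µM) added in medium without G418; 37 °C, 5% CO2, 72 h. Luciferase read after Glo-lysis; signal as % of untreated cultures, EC50 calculated. Interferon α-2a (500 IU) positive control.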

[3] = Cytotoxicity against human Huh-5-2 cells after 3 days by MTS assay; assay type: cell-based
How it was run: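 Parallel Huh-5-2 replicon cultures seeded 7000 cells/well, treated the same way as the antiviral assay (five 5-fold dilutions from ~60 µM, no G418). Cell proliferation measured 3 days after compound addition by MTS bioreduction to formazan, read on a plate reader.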

IC50 (Hepatitis C virus [1]) | EC50 (Hepatitis C virus [2]) | SMILES | CC50 at 72 h [3]
> 200 µM |  | CO[C@@H]1[C@H](OP(=O)(NCCCN(C)C)OC[C@H]2O[C@H](n3ccc(N)nc3=O)[C@H](O)[C@@H]2O)[C@H](COP(=O)(O)O)O[C@H]1n1cnc2c(=O)[nH]c(N)nc21 (stereo not given in full) | 
69 µM | 41 µM | CO[C@@H]1[C@H](OP(=O)(NCCCCCC(=O)O)OC[C@H]2O[C@@H](n3ccc(N)nc3=O)[C@H](O)[C@@H]2O)[C@@H](COP(=O)(O)O)O[C@H]1n1cnc2c(=O)[nH]c(N)nc21 (stereo not given in full) | > 60 µM
106 µM | > 60 µM | COCCNP(=O)(OC[C@H]1O[C@@H](n2ccc(N)nc2=O)[C@H](O)[C@@H]1O)O[C@H]1[C@@H](OC)[C@H](n2cnc3c(=O)[nH]c(N)nc32)O[C@@H]1COP(=O)(O)O (stereo not given in full) | > 60 µM
160 µM |  | CO[C@@H]1[C@H](OP(=O)(NCCCCCC(=O)O)OC[C@H]2O[C@@H](n3ccc(N)nc3=O)[C@H](O)[C@@H]2O)[C@@H](CO)O[C@H]1n1cnc2c(=O)[nH]c(N)nc21 (stereo not given in full) | 
> 200 µM |  | COCCNP(=O)(OC[C@H]1O[C@@H](n2ccc(N)nc2=O)[C@H](O)[C@@H]1O)O[C@H]1[C@@H](OC)[C@H](n2cnc3c(=O)[nH]c(N)nc32)O[C@@H]1CO (stereo not given in full) | 
52 µM | 38 µM | CO[C@@H]1[C@H](OP(=O)(NCCCCCC(=O)O)OC[C@H]2O[C@@H](n3ccc(N)nc3=O)[C@H](O)[C@@H]2O)[C@@H](COP(=O)(O)S)O[C@H]1n1cnc2c(=O)[nH]c(N)nc21 (stereo not given in full) | > 60 µM
47 µM | > 60 µM | COCCNP(=O)(OC[C@H]1O[C@@H](n2ccc(N)nc2=O)[C@H](O)[C@@H]1O)O[C@H]1[C@@H](OC)[C@H](n2cnc3c(=O)[nH]c(N)nc32)O[C@@H]1COP(=O)(O)S (stereo not given in full) | > 60 µM
